Source: ChEMBL document CHEMBL4270522, “Halogenated trimethoprim derivatives as multidrug-resistant Staphylococcus aureus therapeutics” (Bioorg Med Chem, 2018)
In brackets after ≈: the same amount, converted by molar mass.

Columns and labels:
Staphylococcus aureus [1] = assay: microbe, parasite or virus in culture; format: functional; settings: ATCC 29213, 20 h
Staphylococcus aureus [2] = assay: Synergistic antibacterial activity against methicillin-susceptible Staphylococcus aureus ATCC 29213 in presence of TMP-I after 20 hrs by broth microdilution-based checkerboard titration assay; format: functional
Staphylococcus aureus [3] = assay: Potentiation of TMP-Cl-mediated antibacterial activity against hospital-associated methicillin-resistant Staphylococcus aureus COL assessed as TMP-Cl MIC after 20 hrs by CLSI microdilution assay (reference value: 5 microg/ml); format: functional
Staphylococcus aureus [4] = assay: Synergistic antibacterial activity against hospital-associated methicillin-resistant Staphylococcus aureus COL in presence of TMP-I after 20 hrs by broth microdilution-based checkerboard titration assay; format: functional
Staphylococcus aureus [5] = assay: Potentiation of TMP-Br-mediated antibacterial activity against hospital-associated methicillin-resistant Staphylococcus aureus COL assessed as TMP-Br MIC after 20 hrs by CLSI microdilution assay (reference value: 5 microg/ml); format: functional
Staphylococcus aureus [6] = assay: Antibacterial activity against hospital-associated methicillin-resistant Staphylococcus aureus COL after 20 hrs by CLSI microdilution assay; format: functional
Staphylococcus aureus [7] = assay: microbe, parasite or virus in culture; format: functional; settings: ATCC 29213, 20 h; remark: listed apart in the source
Staphylococcus aureus [8] = assay: Synergistic antibacterial activity against methicillin-susceptible Staphylococcus aureus ATCC 29213 in presence of TMP after 20 hrs by broth microdilution-based checkerboard titration assay; format: functional
Staphylococcus aureus [9] = assay: Synergistic antibacterial activity against methicillin-resistant Staphylococcus aureus USA300 in presence of TMP-Cl after 20 hrs by broth microdilution-based checkerboard titration assay; format: functional
Staphylococcus aureus [10] = assay: microbe, parasite or virus in culture; format: functional; settings: USA300, 20 h
Staphylococcus aureus [11] = assay: Potentiation of TMP-mediated antibacterial activity against hospital-associated methicillin-resistant Staphylococcus aureus COL assessed as TMP MIC after 20 hrs by CLSI microdilution assay (reference value: 5 microg/ml); format: functional
Staphylococcus aureus [12] = assay: Potentiation of TMP-I-mediated antibacterial activity against hospital-associated methicillin-resistant Staphylococcus aureus COL assessed as TMP-I MIC after 20 hrs by CLSI microdilution assay (reference value: 2.50 microg/ml); format: functional
Staphylococcus aureus [13] = assay: Antibacterial activity against methicillin-resistant Staphylococcus aureus USA300 after 20 hrs by CLSI microdilution assay; format: functional; settings: USA300, 20 h
Staphylococcus aureus [14] = assay: Potentiation of TMP-Cl-mediated antibacterial activity against methicillin-resistant Staphylococcus aureus USA300 assessed as TMP-Cl MIC after 20 hrs by CLSI microdilution assay (reference value: 2.50 microg/ml); format: functional; settings: USA300, 20 h
Staphylococcus aureus [15] = assay: microbe, parasite or virus in culture; format: functional; settings: ATCC 29213, 20 h; remark: listed apart in the source
Staphylococcus aureus [16] = assay: Synergistic antibacterial activity against methicillin-resistant Staphylococcus aureus USA300 in presence of TMP after 20 hrs by broth microdilution-based checkerboard titration assay; format: functional
Staphylococcus aureus [17] = assay: Synergistic antibacterial activity against methicillin-susceptible Staphylococcus aureus ATCC 29213 in presence of TMP-Cl after 20 hrs by broth microdilution-based checkerboard titration assay; format: functional
Staphylococcus aureus [18] = assay: microbe, parasite or virus in culture; format: functional; settings: USA300, 20 h; remark: listed apart in the source
Staphylococcus aureus [19] = assay: microbe, parasite or virus in culture; format: functional; settings: USA300, 20 h; remark: listed apart in the source
Staphylococcus aureus [20] = assay: Synergistic antibacterial activity against hospital-associated methicillin-resistant Staphylococcus aureus COL in presence of TMP-Cl after 20 hrs by broth microdilution-based checkerboard titration assay; format: functional
Staphylococcus aureus [21] = assay: Synergistic antibacterial activity against methicillin-susceptible Staphylococcus aureus ATCC 29213 in presence of TMP-Br after 20 hrs by broth microdilution-based checkerboard titration assay; format: functional
Staphylococcus aureus [22] = assay: microbe, parasite or virus in culture; format: functional; settings: ATCC 29213, 20 h; remark: listed apart in the source
Staphylococcus aureus [23] = assay: Synergistic antibacterial activity against methicillin-resistant Staphylococcus aureus USA300 in presence of TMP-Br after 20 hrs by broth microdilution-based checkerboard titration assay; format: functional
Staphylococcus aureus [24] = assay: Antibacterial activity against methicillin-susceptible Staphylococcus aureus ATCC 29213 after 20 hrs by CLSI microdilution assay; format: functional; settings: ATCC 29213, 20 h
Staphylococcus aureus [25] = assay: Synergistic antibacterial activity against methicillin-resistant Staphylococcus aureus USA300 in presence of TMP-I after 20 hrs by broth microdilution-based checkerboard titration assay; format: functional
Staphylococcus aureus [26] = assay: Synergistic antibacterial activity against hospital-associated methicillin-resistant Staphylococcus aureus COL in presence of TMP-Br after 20 hrs by broth microdilution-based checkerboard titration assay; format: functional
Staphylococcus aureus [27] = assay: Synergistic antibacterial activity against hospital-associated methicillin-resistant Staphylococcus aureus COL in presence of TMP after 20 hrs by broth microdilution-based checkerboard titration assay; format: functional
Staphylococcus aureus [28] = assay: Potentiation of sulfamethoxazole-mediated antibacterial activity against methicillin-resistant Staphylococcus aureus USA300 assessed as sulfamethoxazole MIC after 20 hrs by CLSI microdilution assay (reference value: 100 microg/ml); format: functional; settings: USA300, 20 h
Staphylococcus aureus [29] = assay: Synergistic antibacterial activity against hospital-associated methicillin-resistant Staphylococcus aureus COL in presence of sulfamethoxazole after 20 hrs by broth microdilution-based checkerboard titration assay; format: functional
Staphylococcus aureus [30] = assay: Bactericidal activity against methicillin-susceptible Staphylococcus aureus ATCC 29213 preincubated for 20 hrs followed by agar plating and measured after 18 to 20 hrs; format: functional
In short: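 Broth microdilution per CLSI guideline. Compounds diluted 2-fold in MHB from 100 mM DMSO stocks. Inoculum ~10^5 CFU/mL final, from overnight TSB culture diluted in PBS. Plates incubated at 37 °C. Wells without growth by optical density spread on TSA and incubated at 37 °C. MBC is the lowest concentration giving no colonies. At least triplicate.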

A549 = assay: Cytotoxicity against human A549 cells after 24 to 48 hrs by fluorescence-based assay; format: cell-based
In short: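 A549 cells, ~10^4 per well in DMEM, given 2-fold serial dilutions of compound (DMSO stock diluted in DMEM). Incubated at 37 °C, 5% CO2. PrestoBlue added for 1 h, then fluorescence read at excitation 535 nm and emission 610 nm as a measure of viable cells.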

Staphylococcus aureus [31] = assay: Bactericidal activity against methicillin-resistant Staphylococcus aureus USA300 preincubated for 20 hrs followed by agar plating and measured after 18 to 20 hrs; format: functional
In short: (§1)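 MBC taken from broth microdilution (final about 10^5 CFU/mL, Mueller-Hinton broth, 37 °C for 20 h). Clear wells (basal optical density) were spread on TSA plates and incubated at 37 °C for 18–20 h. The lowest concentration giving no colonies is reported. At least triplicate.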

Staphylococcus aureus [32] = assay: Synergistic antibacterial activity against methicillin-susceptible Staphylococcus aureus ATCC 29213 assessed as fractional inhibitory concentration index in presence of sulfamethoxazole after 18 hrs by broth microdilution-based checkerboard titration assay; format: functional
Staphylococcus aureus [33] = assay: Synergistic antibacterial activity against methicillin-resistant Staphylococcus aureus USA300 in presence of sulfamethoxazole after 20 hrs by broth microdilution-based checkerboard titration assay; format: functional
Staphylococcus aureus [34] = assay: Potentiation of sulfamethoxazole-mediated antibacterial activity against hospital-associated methicillin-resistant Staphylococcus aureus COL assessed as sulfamethoxazole MIC after 20 hrs by CLSI microdilution assay (reference value: 200 microg/ml); format: functional
Staphylococcus aureus [35] = assay: Antibacterial activity against methicillin-resistant Staphylococcus aureus USA300 at 5 ug after 18 to 20 hrs by CLSI disk diffusion assay; format: functional; settings: read-out: DIZ
In short: (§2)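 Disk diffusion on 4 mm Mueller-Hinton agar swabbed with about 10^8 CFU/mL suspension in PBS; 6 mm paper disk loaded with 5 µg compound in DMSO; 37 °C ambient air for 18–20 h; diameter of the complete inhibition zone measured in mm with callipers from the plate back; at least three independent experiments, mean with standard error; 6 mm means no inhibition.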

Staphylococcus aureus [36] = assay: Antibacterial activity against methicillin-susceptible Staphylococcus aureus ATCC 25923 at 5 ug after 18 to 20 hrs by CLSI disk diffusion assay; format: functional; settings: read-out: DIZ
In short: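 Mueller-Hinton agar, 4 mm deep, swabbed with PBS-diluted overnight TSB culture (~10^8 CFU/mL). Paper disk (6 mm) loaded with compound in DMSO, incubated 37 °C in ambient air. Complete inhibition zone diameter read from plate back with callipers; 6 mm means no inhibition. At least three independent experiments, mean with standard error.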

Staphylococcus aureus [37] = assay: Antibacterial activity against hospital-associated methicillin-resistant Staphylococcus aureus COL at 5 ug after 18 to 20 hrs by CLSI disk diffusion assay; format: functional; settings: read-out: DIZ
In short: as §2

Staphylococcus aureus [38] = assay: Synergistic antibacterial activity against methicillin-resistant Staphylococcus aureus USA300 assessed as fractional inhibitory concentration index in presence of sulfamethoxazole after 18 hrs by broth microdilution-based checkerboard titration assay; format: functional
Staphylococcus aureus [39] = assay: Synergistic antibacterial activity against hospital-associated methicillin-resistant Staphylococcus aureus COL assessed as fractional inhibitory concentration index in presence of sulfamethoxazole after 18 hrs by broth microdilution-based checkerboard titration assay; format: functional
Staphylococcus aureus [40] = assay: Bactericidal activity against hospital-associated methicillin-resistant Staphylococcus aureus COL preincubated for 20 hrs followed by agar plating and measured after 18 to 20 hrs; format: functional
In short: as §1

Staphylococcus aureus [41] = assay: Potentiation of sulfamethoxazole-mediated antibacterial activity against methicillin-susceptible Staphylococcus aureus ATCC 29213 assessed as sulfamethoxazole MIC after 20 hrs by CLSI microdilution assay (reference value: 100 microg/ml); format: functional; settings: ATCC 29213, 20 h
Staphylococcus aureus [42] = assay: Synergistic antibacterial activity against methicillin-susceptible Staphylococcus aureus ATCC 29213 in presence of sulfamethoxazole after 20 hrs by broth microdilution-based checkerboard titration assay; format: functional

## Cc1cc(NS(=O)(=O)c2ccc(N)cc2)no1 [SULFAMETHOXAZOLE]
Staphylococcus aureus [1]
  MIC: 0.08 µg/mL (≈ 0.316 µM)
Staphylococcus aureus [2]
  FIC: 0.06
Staphylococcus aureus [3]
  MIC: 0.31 µg/mL
Staphylococcus aureus [4]
  FIC: 0.06
Staphylococcus aureus [5]
  MIC: 0.31 µg/mL
Staphylococcus aureus [6]
  MIC: 200 µg/mL (≈ 790 µM)
Staphylococcus aureus [7]
  MIC: 0.08 µg/mL (≈ 0.316 µM)
Staphylococcus aureus [8]
  FIC: 0.06
Staphylococcus aureus [9]
  FIC: 0.06
Staphylococcus aureus [10]
  MIC: 0.08 µg/mL (≈ 0.316 µM)
Staphylococcus aureus [11]
  MIC: 0.31 µg/mL
Staphylococcus aureus [12]
  MIC: 0.16 µg/mL
Staphylococcus aureus [13]
  MIC: 100 µg/mL (≈ 395 µM)
Staphylococcus aureus [14]
  MIC: 0.16 µg/mL
Staphylococcus aureus [15]
  MIC: 0.08 µg/mL (≈ 0.316 µM)
Staphylococcus aureus [16]
  FIC: 0.06
Staphylococcus aureus [17]
  FIC: 0.06
Staphylococcus aureus [18]
  MIC: 0.16 µg/mL (≈ 0.632 µM)
Staphylococcus aureus [19]
  MIC: 0.08 µg/mL (≈ 0.316 µM)
Staphylococcus aureus [20]
  FIC: 0.06
Staphylococcus aureus [21]
  FIC: 0.06
Staphylococcus aureus [22]
  MIC: 0.08 µg/mL (≈ 0.316 µM)
Staphylococcus aureus [23]
  FIC: 0.12
Staphylococcus aureus [24]
  MIC: 100 µg/mL (≈ 395 µM)
Staphylococcus aureus [25]
  FIC: 0.06
Staphylococcus aureus [26]
  FIC: 0.06
Staphylococcus aureus [27]
  FIC: 0.06

## COc1cc(Cc2cnc(N)nc2N)cc(Cl)c1OC
Staphylococcus aureus [28]
  MIC: 6.25 µg/mL
Staphylococcus aureus [6]
  MIC: 5 µg/mL (≈ 17 µM)
Staphylococcus aureus [29]
  FIC: 0.06
Staphylococcus aureus [30]
  MBC: 1.25 µg/mL (≈ 4.24 µM)
A549
  IC50: 467 µM
Staphylococcus aureus [31]
  MBC: 2.5 µg/mL (≈ 8.48 µM)
Staphylococcus aureus [32]
  fractional inhibitory concentration index (FICI): 0.12
Staphylococcus aureus [33]
  FIC: 0.06
Staphylococcus aureus [13]
  MIC: 2.5 µg/mL (≈ 8.48 µM)
Staphylococcus aureus [34]
  MIC: 12.5 µg/mL
Staphylococcus aureus [35]
  zone of inhibition at 5 µg/disc: 18.1 mm
Staphylococcus aureus [36]
  zone of inhibition at 5 µg/disc: 15.1 mm
Staphylococcus aureus [37]
  zone of inhibition at 5 µg/disc: 6 mm
Staphylococcus aureus [38]
  fractional inhibitory concentration index (FICI): 0.12
Staphylococcus aureus [39]
  fractional inhibitory concentration index (FICI): 0.12
Staphylococcus aureus [40]
  MBC: 10 µg/mL (≈ 33.9 µM)
Staphylococcus aureus [24]
  MIC: 1.25 µg/mL (≈ 4.24 µM)
Staphylococcus aureus [41]
  MIC: 6.25 µg/mL
Staphylococcus aureus [42]
  FIC: 0.06

## COc1cc(Cc2cnc(N)nc2N)cc(Br)c1OC
Staphylococcus aureus [28]
  MIC: 6.25 µg/mL
Staphylococcus aureus [6]
  MIC: 5 µg/mL (≈ 14.7 µM)
Staphylococcus aureus [29]
  FIC: 0.06
Staphylococcus aureus [30]
  MBC: 1.25 µg/mL (≈ 3.69 µM)
A549
  IC50: 321 µM
Staphylococcus aureus [31]
  MBC: 1.25 µg/mL (≈ 3.69 µM)
Staphylococcus aureus [32]
  fractional inhibitory concentration index (FICI): 0.12
Staphylococcus aureus [33]
  FIC: 0.06
Staphylococcus aureus [13]
  MIC: 1.25 µg/mL (≈ 3.69 µM)
Staphylococcus aureus [34]
  MIC: 12.5 µg/mL
Staphylococcus aureus [35]
  zone of inhibition at 5 µg/disc: 20.4 mm
Staphylococcus aureus [36]
  zone of inhibition at 5 µg/disc: 17.4 mm
Staphylococcus aureus [37]
  zone of inhibition at 5 µg/disc: 6 mm
Staphylococcus aureus [38]
  fractional inhibitory concentration index (FICI): 0.18
Staphylococcus aureus [39]
  fractional inhibitory concentration index (FICI): 0.12
Staphylococcus aureus [40]
  MBC: 5 µg/mL (≈ 14.7 µM)
Staphylococcus aureus [24]
  MIC: 1.25 µg/mL (≈ 3.69 µM)
Staphylococcus aureus [41]
  MIC: 6.25 µg/mL
Staphylococcus aureus [42]
  FIC: 0.06
